Screening results as filed in PubChem.
Only some compounds are listed: those with a hit (about 3.5% of all), similar ones and a draw of the others.
RGS4 pot – RGS4 potentiation or activation. HEK293 M3R/inducible RGS4, carbachol calcium flux Fluo4; hits give low values. B-score at 10 µM. AID 463111. 0.92% of 310,000 active;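 active = B-score of the integrated calcium signal more than 4 SD below the library mean, with starting fluorescence not abnormally high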;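 also: negative B-score means reduced calcium response which marks RGS4 activation or potentiation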
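test system = HEK293 cells with stable M3R and inducible RGS4 | schedule = recording 10 s baseline at 1 Hz, 100 s post-agonist | technique = Fluo4-AM (2 µM) calcium-flux fluorescence, kinetic read | measure = Agonist-evoked peak-minus-minimum fluorescence over baseline, integrated ratio, B score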
MrgX1 agonist – agonists of human MrgX1 receptor; MrgX1-HEK293 cells, Fluo-4 calcium fluorescence, agonist mode; hits give high values; B-score at 10 µM; 0.44% of 310,000 active;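 active = calcium response B-score plate-corrected fluorescence ratio at least 3 library SD, with starting fluorescence B-score inside 5 SD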
Target sequence (Q96LB2 whole entry, looked up): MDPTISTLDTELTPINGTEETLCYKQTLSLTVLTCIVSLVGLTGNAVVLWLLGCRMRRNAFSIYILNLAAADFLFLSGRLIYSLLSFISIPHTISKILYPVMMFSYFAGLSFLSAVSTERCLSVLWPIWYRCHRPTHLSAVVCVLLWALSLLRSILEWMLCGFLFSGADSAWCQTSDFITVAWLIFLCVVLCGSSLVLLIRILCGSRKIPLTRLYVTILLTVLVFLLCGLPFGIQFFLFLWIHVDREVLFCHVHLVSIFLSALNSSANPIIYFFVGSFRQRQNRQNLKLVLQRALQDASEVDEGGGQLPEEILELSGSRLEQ
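Material: HEK293 cells stably expressing human MrgX1 receptor | Quantity: 15,000 cells per well | Times: Cells plated overnight, dye loaded 0.5 h 37 °C, 0.5 h room temperature | Measured by: Kinetic Fluo-4 NW fluorescence of intracellular calcium | Control set: Positive and negative controls per plate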
MrgX1 antagonist – blocks BAM8-22 activation of human MrgX1 receptor; 1.3% of 310,000 active; AID 588676; B-score at 10 µM; MRGX1-HEK293 calcium flux, Fluo-4, BAM8-22 antagonism; hits give low values;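 active = calcium-response B-score plate-corrected more than 3 library SD below zero, starting fluorescence within 5 deviations, no agonist response on first addition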;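 also: peak minus trough fluorescence over baseline after final BAM8-22 challenge near maximal dose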
MrgX1 PAM – allosterically activates human MrgX1 receptor signaling; AID 588675; Q96LB2; 0.63% of 310,000 active; B-score at 10 µM; MrgX1-HEK293, Fluo-4 calcium flux, FDSS; hits give high values;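 active = plate-corrected calcium response at least 3 library SD above typical, normal starting fluorescence, not activating the receptor alone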;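 also: compound read alongside a low EC10 to EC30 dose of BAM8-22 agonist; peak minus trough fluorescence over baseline measured at the second addition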
RGS4 inh – inhibitors of human RGS4 | P49798 | HEK293 M3R/RGS4 inducible, Fluo-4 calcium flux; hits give high values; triggered by carbachol at its EC20 | B-score at 10 µM | 0.45% of 310,000 active | AID 463165;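 active = B-score, a plate-corrected calcium signal, over three deviations above library mean, with baseline fluorescence within five deviations of library mean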;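 also: RGS4 expression induced by doxycycline in cells with stable M3 receptor; B-score is computed from the integrated fluorescence ratio over baseline after carbachol; higher B-score means a larger calcium signal and so more RGS4 inhibition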
Target sequence (P49798 whole entry, looked up): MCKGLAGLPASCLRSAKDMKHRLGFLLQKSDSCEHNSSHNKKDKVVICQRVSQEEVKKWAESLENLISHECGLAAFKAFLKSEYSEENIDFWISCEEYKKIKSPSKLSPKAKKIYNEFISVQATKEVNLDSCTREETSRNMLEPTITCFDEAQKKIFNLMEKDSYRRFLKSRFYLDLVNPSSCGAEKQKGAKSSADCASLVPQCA
RGS4 activ val – RGS4 activation, validation assay; inhibition, % at 10 µM; shares compounds with RGS4 pot; AID 602282; 89% of 1,100 active; HEK293 M3R/RGS4 inducible, carbachol calcium flux Fluo4;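 active = inhibition above 3 SD of the buffer control wells, cut at about 41% in these data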;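 also: signal is the integrated peak-minus-minimum Fluo4 fluorescence over baseline ratio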
M3R Ca counter – activity in cells without induced RGS4 expression; shares compounds with RGS4 pot; HEK293 M3R non-induced RGS4, Fluo4 calcium flux; after carbachol challenge at its EC90; inhibition, % at 10 µM; 82% of 1,100 active;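 active = inhibition exceeding 3 SD of buffer-only control wells, cut at about 26% in these data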;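 also: percent drop in integrated peak-minus-baseline over baseline Fluo4 ratio after carbachol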
Numbers stand for hits; i = inactive; nt = not tested or not shown.

SMILES | RGS4 pot | MrgX1 agonist | MrgX1 antagonist | MrgX1 PAM | RGS4 inh | RGS4 activ val | M3R Ca counter
O=C1CC(c2ccccc2)CC(O)=C1C=NCc1ccc(Cl)c(Cl)c1 (configuration not stated) | i | i | i | i | i | nt | nt
Cc1cc(=O)[nH]c(N/N=C/c2ccco2)n1 | i | i | i | i | i | nt | nt
CN1C/C(=C\c2ccc(N3CCOCC3)cc2)C(=O)/C(=C/c2ccc(N3CCOCC3)cc2)C1 | i | i | i | i | i | nt | nt
COc1ccc(S(=O)(=O)n2cnc3cc(C)c(C)cc32)cc1C | -10 | i | i | i | i | 88 | 46
N#Cc1ccc(C(=O)NCC(c2ccco2)N2CCCC2)cc1 (configuration not stated) | i | i | i | i | i | nt | nt
Cc1ccccc1CC1(CO)CCCN(C(=O)c2ccc3ncccc3c2)C1 (configuration not stated) | -10 | i | i | i | i | 62 | 84
Cc1cccc2c1N(CCCOc1ccc(C(C)(C)C)cc1)C(=O)C2=O | i | i | i | i | i | nt | nt
O=C(COc1ccc2c(-c3ccccc3)cc(=O)oc2c1)Nc1ccc(CCO)cc1 | i | i | i | i | i | nt | nt
Cc1cc(C)c(OCC(=O)Nc2cccc(NC(=O)c3ccco3)c2)c(Br)c1 | -7.8 | i | i | i | i | 90 | 52
O=C(Nc1ccccc1)Nc1cc(Cl)cc(Cl)c1 | -8.3 | i | i | i | i | 62 | 84
COc1ccc(OS(=O)(=O)c2c(C)noc2C)cc1 | -9.3 | i | i | i | i | 84 | 41
S=c1[nH]nc(-c2ccc(Cl)cc2)n1Cc1ccccc1 | -8.9 | i | i | i | i | 81 | 36
COc1ccc(CC(=O)Nc2cccc(-c3nnc(-c4ccccc4)o3)c2)cc1OC | -9 | nt | nt | nt | i | 93 | 81
Cn1c(SCCN2CCCC2)nnc1C1CCN(S(=O)(=O)c2ccc(F)cc2)CC1 | -7.8 | i | i | i | i | 50 | i
O=S(=O)(NC(=S)c1ccccc1)c1ccc(F)cc1 | i | i | i | i | i | nt | nt
Cc1ccc(S(=O)(=O)N2[C@@H](c3cccc(Cl)c3)C(C(=O)O)=CC[C@H]2c2ccc(Cl)cc2)cc1 | nt | i | i | i | nt | nt | nt
Cc1cccc(NS(=O)(=O)c2ccc(C3CCCCC3)cc2)c1 | -8.8 | i | i | i | i | 94 | 92
CN(C)CCNC(=O)c1cccc(S(=O)(=O)Nc2ccc(F)cc2)c1 | i | i | i | i | i | nt | nt
CCCCOc1ccc(C(=O)OC2CC(C)N(C)CC2C)cc1 (configuration not stated) | -9.5 | i | i | i | i | 91 | 86
CCN(CC1CCCN(CCc2cccc(F)c2)C1)C(=O)c1cc2ccccc2o1 (configuration not stated) | -7.7 | i | i | i | i | 78 | 30
CC(=O)Nc1cccc(C(=O)NC2CCCc3c2cnn3-c2cc(C)cc(C)c2)c1 (configuration not stated) | i | i | i | i | i | nt | nt
CCCCn1c(N)c(N(CC(C)C)C(=O)C2CCCO2)c(=O)[nH]c1=O (configuration not stated) | i | i | i | i | i | nt | nt
O=C1CCSc2ccc(Cl)cc2N1Cc1ccc(Cl)cc1 | -10 | i | i | i | i | 90 | 86
Cc1nc(N)c(C#N)c(-c2ccc3c(c2)OCO3)c1C | i | i | i | i | i | nt | nt
COC(=O)c1cc(=O)n(Cc2ccc(F)cc2)c(=Nc2ccccc2)s1 | i | i | i | i | i | nt | nt
SMILES | RGS4 pot | MrgX1 agonist | MrgX1 antagonist | MrgX1 PAM | RGS4 inh | RGS4 activ val | M3R Ca counter
Cc1ccc(C)c(NC(=O)CN(C)C(=O)c2cccc(S(=O)(=O)N3CCN(Cc4ccccc4)CC3)c2)c1 | i | i | i | i | i | nt | nt
CS(=O)(=O)N1CCC(C(=O)Nc2ccc(F)c(Cl)c2)CC1 | -8.4 | i | i | i | i | i | i
CC(CN1CCCCC1)OC(=O)C(C)(c1ccccc1)c1ccccc1 (configuration not stated) | -7.9 | i | i | i | i | 90 | 54
Cc1noc(C)c1S(=O)(=O)N(CC(=O)NCc1ccc2c(c1)OCO2)c1ccc(C(C)C)cc1 | -8.26 | i | i | i | i | i | i
Cc1csc(NC(=O)c2cc(-c3ccccc3)nc3ccccc23)n1 | -7.8 | i | i | i | i | 86 | 43
Cc1ccc(CN2CC(C(=O)NCCCSc3ccccc3)CC2=O)cc1 (configuration not stated) | i | i | i | i | i | nt | nt
COc1cc(C(=O)NCCNc2nc3ccc(C)cc3cc2C#N)cc(OC)c1OC | i | i | i | i | i | nt | nt
c1ccc(OCc2nc3c4c(ncn3n2)-c2ccccc2CC42CCCC2)cc1 | i | i | i | i | i | nt | nt
COc1ccc(C(=O)Nc2ccccc2C(=O)O)cc1Cl | i | i | i | i | i | nt | nt
C=C(C)COc1ccc(-c2[nH]ncc2Oc2ccccc2OCC)c(O)c1 | -7.7 | i | i | i | i | 91 | 92
Cc1nccn1CC(O)Cn1c2ccccc2c2ccccc21 (configuration not stated) | -7.7 | i | i | i | i | 86 | 29
COc1ccc(S(=O)(=O)c2snnc2C)cc1 | i | i | i | i | i | nt | nt
CN1CCN(CC(=O)Nc2c(C(=O)c3ccccc3)oc3ccccc23)CC1 | -10 | i | i | i | i | 70 | 27
O=C(Nc1ccc2nc(-c3ccco3)c(-c3ccco3)nc2c1)N1CCCCCC1 | i | i | i | i | i | nt | nt
O=C1c2oc3ccccc3c(=O)c2C(c2cccc(O)c2)N1CCCN1CCOCC1 (configuration not stated) | -8.9 | i | i | i | i | 85 | 37
COCCCN(C(=O)CSCc1c(C)noc1C)c1c(N)n(Cc2ccccc2)c(=O)[nH]c1=O | i | i | i | i | i | nt | nt
Cc1cc(C(=O)N2CCCC(Nc3ccc(F)cc3)C2)c(C)o1 (configuration not stated) | i | i | i | i | i | nt | nt
Cc1cccc(NC(=O)C2CCN(S(=O)(=O)c3c(C)c(C)cc(C)c3C)CC2)n1 | -11 | i | i | i | i | 90 | 64
CC1=NN(c2ccc(C)cc2C)C(=O)C1C(c1ccccc1)C1C(=O)N(c2ccc(C)cc2C)N=C1C (configuration not stated) | i | i | i | i | i | nt | nt
Cc1cc2c(cc1C)NC(c1c(C)n(C)n(-c3ccccc3)c1=O)C1=C(CC(C)(C)CC1=O)N2 (configuration not stated) | -11 | i | i | i | i | 71 | 62
CCc1nnc(NC(=O)CSc2nnc(-c3cc4ccccc4cc3O)n2CC)s1 | i | i | i | i | i | nt | nt
COc1ccc(OC)c(-c2nc(C(=O)NCC3CCCO3)cc3c2[nH]c2ccccc23)c1 (configuration not stated) | i | i | i | i | i | nt | nt
